# MT1-MMP act inh: inhibitors of human MT1-MMP activation | P50281 | HT1080 RFP-PRO-GFP cells, GFP/RFP ratio fluorescence, overnight; percent of plate control window, DMSO zero | GFP/RFP ratio change, % at 20 µM | hit rate 0.061% among 360,000 | AID 651647;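 active = GFP/RFP ratio change of at least 30% with cell ATP level not reduced by more than half and red fluorescence within 50% of control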
#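 Material: RFP-PRO-GFP reporter HT1080 cells. Dosing: single-point 20 µM compound, 1% DMSO. Controls: DMSO and RFP-L50D-GFP cell wells. Timing: cells overnight before dosing, compound overnight, 37 °C, 5% CO2. Measure: GFP/RFP fluorescence ratio.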
# GC-B act: GC-B (human) receptor activation; P20594; HEK293-GC-B cells, CNP EC30, cGMP TR-FRET; 0% at EC30 CNP, 100% saturating CNP; activation, % at 10 µM; hit rate 0.11% among 370,000;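 active = activation at 10 µM reaching about 35% in either raw or pattern-adjusted values, limit read from the data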
# NPR1 activator: GC-A (human) enzyme activation; P16066; HEK293 GC-A cells, cGMP TR-FRET, EC30 ANP; 0% at EC30 ANP, 100% saturating ANP; activation, % at 10 µM; hit rate 0.14% among 370,000; in the data active = activation above about 40%
# Target sequence (P16066 whole entry, looked up): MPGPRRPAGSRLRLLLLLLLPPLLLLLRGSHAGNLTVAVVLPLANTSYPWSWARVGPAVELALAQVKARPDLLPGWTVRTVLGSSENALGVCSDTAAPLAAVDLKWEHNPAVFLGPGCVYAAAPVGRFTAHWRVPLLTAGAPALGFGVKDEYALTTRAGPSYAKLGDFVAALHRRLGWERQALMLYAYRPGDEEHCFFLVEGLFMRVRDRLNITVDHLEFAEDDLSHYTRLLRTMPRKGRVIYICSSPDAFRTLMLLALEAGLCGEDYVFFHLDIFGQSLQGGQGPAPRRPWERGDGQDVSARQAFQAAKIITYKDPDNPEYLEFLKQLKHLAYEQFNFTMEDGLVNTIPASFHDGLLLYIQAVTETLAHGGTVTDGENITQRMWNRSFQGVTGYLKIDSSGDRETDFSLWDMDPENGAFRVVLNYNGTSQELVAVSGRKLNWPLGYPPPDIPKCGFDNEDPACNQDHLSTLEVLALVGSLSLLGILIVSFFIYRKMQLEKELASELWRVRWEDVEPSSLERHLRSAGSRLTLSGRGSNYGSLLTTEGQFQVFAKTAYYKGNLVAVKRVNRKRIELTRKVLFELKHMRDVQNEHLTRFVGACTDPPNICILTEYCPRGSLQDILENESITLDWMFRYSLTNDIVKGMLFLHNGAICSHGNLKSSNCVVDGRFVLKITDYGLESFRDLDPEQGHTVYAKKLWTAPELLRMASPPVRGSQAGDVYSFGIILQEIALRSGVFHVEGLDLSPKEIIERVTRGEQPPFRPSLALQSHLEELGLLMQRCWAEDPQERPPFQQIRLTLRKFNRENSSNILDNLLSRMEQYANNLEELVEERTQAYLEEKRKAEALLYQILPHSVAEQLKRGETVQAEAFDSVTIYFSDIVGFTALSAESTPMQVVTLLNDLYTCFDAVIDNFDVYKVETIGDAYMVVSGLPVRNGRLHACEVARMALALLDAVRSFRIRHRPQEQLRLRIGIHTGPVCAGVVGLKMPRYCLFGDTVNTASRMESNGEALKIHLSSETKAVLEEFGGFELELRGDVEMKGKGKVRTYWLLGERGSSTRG
# A1 inh: inhibitors of the anti-apoptotic protein A1, read as caspase activation; MEF A1-2A-BIM cells, Caspase-Glo 3/7 luminescence, 3 h; percent of clofoctol response, vehicle zero; caspase activation, % (concentration not given with the values); hit rate 0.066% among 330,000; AID 2462;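 active = over half of replicate activation scores above 10%, or exactly half above 10 with the replicate mean above 10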
# SKN-1 block: blocks SKN-1 activity in C. elegans | AID 624304 | hit rate 0.49% among 360,000 | inhibition, % at 21.8 µM | C. elegans VP596 Pgst-4::GFP/RFP ratio, acrylamide-induced, 24 h;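 active = interference check ratio from 0.5 to 1.5 plus GFP to RFP signal ratio inhibition reaching or exceeding a fixed threshold, cut at about 30% in these data, passing the limit was not always enough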
# Tb MetRS inh: Trypanosoma brucei MetRS inhibition; purified T. brucei MetRS, ATP depletion, Kinase-Glo luminescence; inhibition, % at 11.9 µM; hit rate 0.4% among 360,000;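 active = inhibition above a per-plate cutoff of the control wells' mean inhibition plus 3 SD, cut at about 5.5% in these data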
#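 Test system – parasite MetRS enzyme · Reagent – substrates ATP, L-methionine and bulk Escherichia coli tRNA · Doses – 11.9 µM compound single dose, 0.9% DMSO · Times – 15 min enzyme-compound preincubation, 2 h reaction, 10 min detection, 25 °C · Signal – Kinase-Glo luminescence, ATP depletion format · Controls – DMSO-only wells as low control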
# A number is an active result; i = inactive; ? = inconclusive; nt = not tested or not shown; ! = a repeat was not active. This is a sample that favours compounds with a hit; in the whole collection about 1.1% have one here.
SMILES,MT1-MMP act inh,GC-B act,NPR1 activator,A1 inh,SKN-1 block,Tb MetRS inh
N#Cc1c(N)oc(-c2ccc3c(c2)OCO3)c1-c1ccc2c(c1)OCO2,i,i,i,i,43,i
CC(C)CCNc1nnnc2c1sc1nc(N3CCOCC3)c3c(c12)CC(C)(C)SC3,i,57,52,i,i,i
COCCN(C(=O)/C=C/c1ccccc1)c1c(N)n(Cc2ccccc2)c(=O)[nH]c1=O,i,i,i,i,52,i
NC(=O)c1cc(N)ccc1N1CCCCC1,i,i,i,i,i,i
Cc1cc(O)c(/C=N/OCc2ccc(Cl)cc2Cl)c(=O)o1,i,i,i,i,i,i
CCC(CC)c1nnc(NC(=O)C23CC4CC(CC(NC(C)=O)(C4)C2)C3)s1,i,i,i,i,i,i
COC(=O)c1cccc(-n2cnnn2)c1,i,i,i,i,i,i
COCCNC(=O)c1ccc(-c2ccc(OC)cc2C)c2ccoc12,i,i,i,nt,36,i
O=C(COc1ccccc1)NNc1c2ccccc2nc2ccccc12,i,i,i,i,i,i
CCN(CC)c1ccc(C2NC(=O)c3ccccc3N2)cc1 (stereo not drawn),i,i,i,nt,37,i
CC1(C)CC(=O)C2=C(C1)NC(Nc1nc3ccccc3o1)=NC2c1ccccn1 (stereo not drawn),nt,i,46,i,i,i
O=C(c1cc(Cl)cc(Cl)c1)N1CC[C@H]2[C@H](CCCN2Cc2ccc(F)cc2)C1,nt,i,i,nt,nt,nt
Cc1nn(-c2ccccc2)c2sc(C(=O)NCc3ccc(F)cc3)cc12,nt,i,i,nt,nt,nt
CCCC[C@H]1C2CC(OC(=O)Nc3ccc4c(c3)OCO4)C(C2)[C@H]2CCCCN21 (stereo partly drawn),nt,i,i,nt,nt,nt
COC(=O)c1ccc2c(c1)C(C)(C)C(/C=C/c1ccccc1O)=[N+]2C,i,i,i,?,i,i
O=C(Nc1ccc([N+](=O)[O-])cc1)c1cccc([N+](=O)[O-])c1,i,i,i,nt,i,i
Cc1ccc(C)c(NC(=S)NC(NC(=O)N(C)C)C(Cl)(Cl)Cl)c1 (stereo not drawn),i,i,i,i,i,i
Cc1c(Cl)cccc1NC(=O)CC1NCCNC1=O (stereo not drawn),i,i,i,i,38,i
CCN1CCN(c2cc(C)c3cc(NC(=S)N4CCCC4)ccc3n2)CC1,i,i,i,i,i,i
O=C(Nc1cccc(Cl)c1)c1ccccc1,i,i,i,i,i,i
CCn1c(C)c(C)c2cc(C(=O)N3CCc4ccccc4C3)ccc21,i,i,i,i,42,i
O=C(Cn1nnc(-c2ccccc2F)n1)Nc1ccc(F)cc1F,nt,i,i,nt,nt,nt
O=C(Nc1nc(-c2ccc(S(=O)(=O)N3CCCC3)cc2)cs1)c1cccs1,i,i,i,i,38,i
Cc1ccc(NC(=O)CNC(=O)c2cccs2)cc1S(=O)(=O)Nc1ccc(Cl)cc1,i,i,i,i,41,i
COc1ccc(OC[C@@H](O)CN2CCC(C(O)(c3ccccc3)c3ccccc3)CC2)cc1,nt,i,i,nt,nt,nt
SMILES,MT1-MMP act inh,GC-B act,NPR1 activator,A1 inh,SKN-1 block,Tb MetRS inh
Cc1cc([N+](=O)[O-])ccc1NCc1ccc2ccccc2c1,i,i,i,i,i,i
N=C1C(c2nc3ccccc3s2)=C(O)CN1Cc1ccccc1,i,i,46,i,i,i
CCOc1cc(N2CCOCC2)c(OCC)cc1NC(=O)Cn1[nH]c(=O)c2ccccc2c1=O,i,36,i,i,i,i
O=C(CSc1nnc(-c2cccnc2)n1Cc1ccco1)Nc1cc(Cl)ccc1F,nt,i,i,nt,nt,nt
Cc1c(NC(=O)NCCN2C(=O)C3C4C=CC(C4)C3C2=O)c(=O)n(-c2ccccc2)n1C (stereo not drawn),i,i,i,i,i,i
CC(=O)c1ccc(Nc2ccc([N+](=O)[O-])c3nonc23)cc1,i,i,i,i,i,i
COC(=O)c1ccc(C2c3[nH]c4ccccc4c3C[C@H]3C(=O)N(C4CC4)CC(=O)N23)cc1 (stereo partly drawn),i,i,55.0,i,i,i
CCCCn1nnnc1NCc1ccc(C)s1,i,i,i,i,41,i
Cc1sc(N/N=C/c2cccnc2)nc1-c1ccc(Cl)cc1,i,i,i,i,35,i
Cc1cc(-c2nnn(CCCOC(C)(C)C)c2C)ccc1-c1cn(CCCOC(C)(C)C)nn1,i,i,i,nt,37,i
CC(C)c1ccc(N(CC(=O)Nc2ccc(S(=O)(=O)N3CCOCC3)cc2)S(C)(=O)=O)cc1,i,i,i,i,40.0,i
CC(C)(C)NC(=O)[C@H](c1cccnc1)N(C(=O)c1ccco1)c1ccc(C(C)(C)C)cc1,nt,i,i,nt,nt,nt
CC1=C(C(=O)c2ccccc2)C(c2cn(-c3ccccc3)nc2-c2ccc(Cl)cc2)NC(=S)N1 (stereo not drawn),i,i,i,i,37.7,i
CN1/C(=C\C(=O)COC(=O)Cn2nnc(-c3ccccc3)n2)C(C)(C)c2ccccc21,39,i,i,i,i,i
N=C1C(c2nc3ccccc3s2)=C(O)CN1C1CCCCC1,i,i,54,i,i,i
Cc1cccc(N/C=C/C(=O)c2cccs2)c1C,i,i,i,i,44.2,i
O=C(Nc1nnc(-c2cccnc2)s1)c1cnc2ccccc2c1,nt,i,i,nt,nt,nt
O=C(/C=C/Nc1ccc(Br)cc1F)c1ccccc1,i,i,i,i,50,i
COC(=O)C1CN(C2CC2)CCS(=O)(=O)N1Cc1cn(Cc2ccc(Cl)cc2)nn1 (stereo not drawn),nt,i,i,nt,nt,nt
CC(C)CNC(=O)OCc1cn(Cc2cc(F)ccc2F)nn1,nt,i,i,nt,nt,nt
C[C@H]1[C@@H](OC(=O)Nc2ccccc2Cl)CC[C@@]23CCCN2C(=O)CCC[C@@H]13,nt,i,i,nt,nt,nt
CCOC(=O)Nc1nc(-c2ccc(Cl)cc2Cl)cs1,i,i,i,i,57,i
COc1ccc(-c2cc(NC=O)c3ncc(-c4ccc(C(C)=O)cc4)n3c2)cc1OC,i,i,i,nt,i,i
OC(CN1CCN(C(c2ccccc2)c2ccccc2)CC1)c1ccccc1 (stereo not drawn),i,nt,nt,i,40,i
O=C(NN=Cc1ccc(-c2ccccc2)cc1)c1cc(-c2ccc(Cl)cc2)n[nH]1,nt,i,i,nt,nt,nt
SMILES,MT1-MMP act inh,GC-B act,NPR1 activator,A1 inh,SKN-1 block,Tb MetRS inh
CCCCN(C(=O)C1CCCC1)c1c(N)n(Cc2ccccc2)c(=O)[nH]c1=O,i,i,i,i,i,i
CN(CCC(=O)Nc1ccc(Br)cc1)Cc1ccccc1,i,nt,nt,i,i,25
COc1ccc(C2C(C(=O)N3CCN(C=O)CC3)CC(=O)N2c2ccc(OC)cc2)cc1 (stereo not drawn),nt,i,i,nt,nt,nt
c1ccc(-c2cc3ccccc3cn2)cc1,i,i,i,i,i,i
NC(=O)c1ccccc1N/C=C/C(=O)c1cccs1,i,i,i,i,i,i
Cc1c(NC(=O)/C(C#N)=C/c2ccc(-c3cccc(Cl)c3)o2)c(=O)n(-c2ccccc2)n1C,i,i,i,i,i,i
COc1cc(/C=N/N2C(=O)CSC2=S)cc(Br)c1O,i,i,i,nt,43,i

# Source: PubChem
